In the EternaBench riboswitch data:

Test system: MS2 coat protein
Test: apparent Kd, MS2 coat protein; higher = weaker binding; RNA-MaP array; FMN 200 µM where present
Procedure, shortened: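 The apparent Kd is reported as the median of filtered per-cluster binding-curve fits. To get these curves, designs transcribed by stalled E. coli RNA polymerase on Illumina sequencing-chip clusters were titrated with SNAP-549-labelled MS2 coat protein from 0.7 or 1.5 nM, doubling to 3 µM. Titrations were run without and then with constant ligand in 100 mM Tris-HCl pH 7.5, 80 mM KCl, 4 mM MgCl2, BSA, DTT, yeast tRNA and Tween-20, and green signal was normalised to red-channel RNA signal and control-cluster median Fmax.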

[1] = designed as: ON switch for flavin mononucleotide, no ligand
[2] = ligand present: flavin mononucleotide, designed as: ON switch for flavin mononucleotide
[3] = designed as: OFF switch for flavin mononucleotide, no ligand
[4] = ligand present: flavin mononucleotide, designed as: OFF switch for flavin mononucleotide

Sequence | apparent Kd [1] | apparent Kd [2] | apparent Kd [3] | apparent Kd [4]
UGUAUUAAUGGAGGAUAUCGAUAUCAAACAUGAGGAUCACCCAUGUUGAGGAUCACCCAUGUCCACGAGAAGGCUGGCGUACGU | 16.6 nM | 18.1 nM | – | –
CUAAUGUGAGGAUAUGGUGUUGAUCACAGGAAGGAGAUUCUCCAGAAGGCACAUGAGGAUCACCCAUGUAGUGA | – | – | 163 nM | 142 nM
UUAUUAGCAGGAUAUAUCCGGGAUAACAUGAGGAUCACCCAUGUGACCGCUUGAUAUCCUAUAGAAGGGCUUUAUU | – | – | 19.9 nM | 31.4 nM
AAUGUUGUUGUGAGGAUAUCGUAGUUAUUUUGAAACGAGAAGGCACAUGAGGAUCACCCAUGUUUGUUGAUGGU | – | – | 22.9 nM | 47.9 nM
GUAGCAACAUGAGGAUCACCCAUGUAGGAUAUCGCUAUUGUAAUCAUGAAACAUGAUUACAAUAGCGAGAAGGACAUAUGCUAC | – | – | 6.93 nM | 10.2 nM
UCAUUGAUUGUGAGGAUAUCGAUGUGAUGGUUUGUCGAGAAGGCACAUGAGGAUCACCCAUGUUUGUUUGGGCU | – | – | 494 nM | 253 nM
GGAAGACAUGAGGAUCACCCAUGUGGGAUUAUGGGAGGAUAUACAAAGACGAGAGUCAGAGUAGAAGGCCUAGGAU | 84.3 nM | 33.9 nM | – | –
UGUGAGUUGAUGUUAGAUAGGAGAACAUGAGGAUCACCCAUGUAGGAUAUUCAAAGACGAAGAUAGAAGAAGGACAUAGGUUUC | – | – | 17.7 nM | 21.5 nM
CUCGUGUCAGGAUAUGGAAGGCCGUUUGAUUAACGAGGGUACUAGAAGGGACAUGAGGAUCACCCAUGUAAAAA | – | – | 37.7 nM | 57.6 nM
CGCUAGUCAGGAUAUACGAACAUGUCAAAAGACGUGAAGGGACAUGAGGAUCACCCAUGUAGAAGGGACUAGCA | – | – | 35.7 nM | 114 nM
CUAUUACGAGGAUAUGAUUUAAAUAACAUGAGGAUCACCCAUGUUUUUACGUUAUUAUGUUCAGAAGGCGUAUUGU | – | – | 26.5 nM | 19.4 nM
AUUAUGACCGAGUUAUAGUUCCUAACAUGAGGAUCACCCAUGUAGGAUAUCAGCACGAUAAGUGCUGAGAAGGACAUCUCGGUC | – | – | 13.3 nM | 13.9 nM
UUACACUUGAGGGUCUCCCUUGACAUGAGGAUCACCCAUGUGCAGGAUAUACGUGUGAUGGUAUAGUAGAAGGGCACUCUAUGU | – | – | 23 nM | 29.7 nM
GGUUACAAGUAAGGAUAUGCAUAUGAAACAUAUGCAGAAGGUACAUGAGGAUCACCCAUGUUAUUGCAAAGCGAAUAAGUAACC | – | – | 15.6 nM | 20.9 nM
UUAUACGUUGAGGAUAUGCGACUUUGUAUAGUUGUAGAAGGCGAUACAUGAGGAUCACCCAUGUUUAUGGGCAU | – | – | 323 nM | 554 nM
GCCGAUUAAGUCAGGAUAUACCUAUGGAUACAUAGGUAGAAGGGACAUGAGGAUCACCCAUGUUCCUCAGCGGC | – | – | 16.6 nM | 50.2 nM
CCAAGAAUAGGAUAUACACCGUGUCAGCUUUUAUAUAUCGCACAUGAGGAUCACCCAUGUAGAAGGGUUCUCUC | – | – | 676 nM | 564 nM
GUUGGUGUAGAAGGAUAUUGGUGAUGCGUCUUGUACAUGAGGAUCACCCAUGUCACUCUGCACGCCGAGAAGGUCUGCAAAUGG | 70 nM | 48.1 nM | – | –
GGAGCCGGCCUAGGAUAUUUCAUAAUAUUACAUGAGGAUCACCCAUGUAGGCCAGAAGGCCUUGGGAAGAAGGAGGUCGGCUCC | 42.6 nM | 15.9 nM | – | –
GGUGCGUAUGUGAGGAUAUGCUGGUCCUUGGGUCGGCAGAAGGCACAUGAGGAUCACCCAUGUGGUGUCGUUCC | – | – | 86.2 nM | 86.5 nM
CGCUAAGAUGGGUUUAAUGGAGCAUAGGAUAUGCUUGUACAUGAGGAUCACCCAUGUUAUAUUGUGCAGAAGGGUGCAUUUGCG | 457 nM | 158 nM | – | –
GAGAAACAUGAGGAUCACCCAUGUGAGGAUAUGCGUACGUUGUCCGUAGGCGACGUGCGCAGAAGGCGCAAAGG | – | – | 83.9 nM | 118 nM
GGUGUCGCAUGAGGAUAUGGUCAGCUUUGCUGACCAGAAGGCAUGUCAAUAGACAUGAGGAUCACCCAUGUAGUAAAGACACCA | – | 37.1 nM | – | –
AUAGGUUAAGGAGGAUAUAGAGGGAGACGUACACAUGAGGAUCACCCAUGUAUUUAAUUAGUUUACUAGAAGGCUUAUGAUUGU | 65.5 nM | 101 nM | – | –
UCAUCAACGGGCGGGUCGGUUGGACAUGAGGAUCACCCAUGUAGAAGGACCGGUGGACUCCGCCGGUAGGAUAUACAUUUGGUG | – | – | 41.6 nM | 30.1 nM
AACAAGAGGAUCACCCAUGUAACAUGAGGAUCACCCAUGUUUAAGGAUAUGUACAUGAUACAUGUACAGAAGGUGGAUUGGACU | – | – | 26.2 nM | 27.2 nM
CAAUUUAUAACAGGAUAUGUAUUACAAUAGUUAAUAGAAGGGUUUAAUACAUGAGGAUCACCCAUGUCAUGUGUCAUAAUUACC | – | – | 33.5 nM | 28.8 nM
CCGCCAAUCGAGAAGGGCCCAUGUGCUACGUCGGCAGGAUAUCGACAUGAGGAUCACCCAUGUUGGCGAUCCUUUUUGGCGAAC | – | – | 149 nM | 108 nM
